Non-standard residues stand in square brackets, D forms with d. Residues, ends and D or L forms follow the SMILES beside them. No end group written: not given here. pS = N[C@@H](COP(=O)(O)O)C(=O)O
Assays:
[1] = target: GST-53BP1 residues 1702-1972 (BRCT domains fragment) (Homo sapiens, UniProt Q12888); format: binding
Procedure, shortened: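 GST-53BP1 (residues 1702-1972; E. coli-expressed, glutathione-affinity purified, dialysed), 200 nM, with probe 1 or probe 2 (5 μM), or with probe 1 plus γH2AX peptide (100 μM). Incubation 20 min on ice, then 365 nm UV for 15 min on ice. Cross-linking read by streptavidin Western blot. Two independent experiments.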

MDC1 = test: CLASPI 'selectivity filter' SILAC proteomics in HeLa lysate; format: binding; settings: probes 5 μM, nocodazole-arrested HeLa lysate, SILAC LC-MS/MS
Procedure, shortened: (§1)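 Heavy (13C615N4-Arg 22 mg/L, 13C615N2-Lys 50 mg/L) or light SILAC-labelled HeLa S3 cells, nocodazole-arrested, lysed by cryogenic grinding. Lysates photo-cross-linked with γH2AX probe 1 or H2AX probe 2 (5 μM), combined, streptavidin-captured (0.5% SDS, 90 min RT), washed, dithionite-eluted. SDS-PAGE, in-gel trypsin digestion, LC-MS/MS on LTQ-Orbitrap, SILAC ratio quantitation. Forward and reverse label-swap runs.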

53BP1 = test: as above; format: binding; settings: probes 5 μM, nocodazole-arrested HeLa lysate, SILAC LC-MS/MS
Procedure, shortened: as §1

POLG = test: as above; format: binding; settings: probes 5 μM, nocodazole-arrested HeLa lysate, SILAC LC-MS/MS
Procedure, shortened: as §1

SIRT1 = test: as above; format: binding; settings: probes 5 μM, nocodazole-arrested HeLa lysate, SILAC LC-MS/MS
Procedure, shortened: as §1

MCM2 = test: as above; format: binding; settings: probes 5 μM, nocodazole-arrested HeLa lysate, SILAC LC-MS/MS
Procedure, shortened: as §1

53BP1-BRCT = 53BP1-BRCT (Homo sapiens, UniProt Q12888); test: Fluorescence anisotropy competition binding against fluorescein-pSQEY-OH
Chain of 53BP1-BRCT (Q12888 1702-1972): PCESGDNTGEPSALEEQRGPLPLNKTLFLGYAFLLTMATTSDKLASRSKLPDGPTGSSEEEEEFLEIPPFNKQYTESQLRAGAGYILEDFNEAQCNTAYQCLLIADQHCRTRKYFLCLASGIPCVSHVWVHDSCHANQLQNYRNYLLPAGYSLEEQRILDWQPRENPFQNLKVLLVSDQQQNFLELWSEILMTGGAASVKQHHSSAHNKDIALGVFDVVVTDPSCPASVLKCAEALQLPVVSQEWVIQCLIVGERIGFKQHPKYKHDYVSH
Procedure, shortened: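 Untagged 53BP1 tandem BRCT (6 μM; GST removed by PreScission, anion-exchange purified) with fluorescein-phospho-SQEY peptide (50 nM) and graded unlabelled competitor peptide. Buffer: 50 mM HEPES pH 7.5, 150 mM NaCl, 1 mM DTT. Anisotropy read after equilibration. IC50 from four-parameter sigmoidal fit. Ki from IC50 using bound/total ligand, receptor and direct-binding Kd.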

[2] = target: fluorescein-phospho-SQEY-OH; test: fluorescence polarisation
fluorescein-SQEY-OH = target: T1, fluorescein-SQEY-OH; test: fluorescence polarisation
T1 sequence (peptide, fluorescein on the N-terminus; free C-terminal carboxylate): SQEY

[3] = target: histone H4 methylated K20 (Homo sapiens) (UniProt P62805); settings: cited from earlier work
MDC1-BRCT = target: T2, MDC1-BRCT (Homo sapiens, UniProt Q14676); format: binding
T2 sequence (Q14676 1883-2089): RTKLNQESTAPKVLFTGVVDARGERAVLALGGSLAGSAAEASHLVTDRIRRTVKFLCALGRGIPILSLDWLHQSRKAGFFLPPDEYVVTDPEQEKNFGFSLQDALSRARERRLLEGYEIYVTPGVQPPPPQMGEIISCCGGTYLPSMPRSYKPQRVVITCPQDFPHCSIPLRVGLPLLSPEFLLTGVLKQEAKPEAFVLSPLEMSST
Procedure, shortened: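 E. coli-expressed, glutathione-affinity-purified MDC1-BRCT (200 nM) with biotinylated probe 1 (1 μM) and graded γH2AX competitor peptide (Ac-KKATQApSQEY-OH). Incubation 20 min on ice, then 365 nm UV for 15 min on ice. Cross-linked complexes detected by Western blot with streptavidin-based detection. Mean ± s.d., n=3.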

[4] = target: 53BP1-BRCT (53BP1 tandem BRCT domains, residues 1702-1972), untagged (human) (UniProt Q12888); test: fluorescence polarisation
Chain of 53BP1-BRCT (53BP1 tandem BRCT domains, residues 1702-1972), untagged (human) (Q12888 1702-1972): as the sequence (Q12888 1702-1972) above

Chain of GST-53BP1 residues 1702-1972 (BRCT domains fragment) (Q12888 1702-1972): as the sequence (Q12888 1702-1972) above

For CC(=O)N[C@@H](Cc1cn(CCc2ccc(O)c(N=Nc3ccc(C(=O)NCCOCCOCCOCCOCCNC(=O)CCCC[C@@H]4SC[C@@H]5NC(=O)N[C@@H]54)cc3)c2)nn1)C(=O)N[C@@H](CCCCN)C(=O)N[C@@H](CCCCN)C(=O)N[C@@H](C)C(=O)N[C@@H](Cc1ccc(C(=O)c2ccccc2)cc1)C(=O)N[C@@H](CCC(N)=O)C(=O)N[C@@H](C)C(=O)N[C@@H](COP(=O)(O)O)C(=O)N[C@@H](CCC(N)=O)C(=O)N[C@@H](CCC(=O)O)C(=O)N[C@@H](Cc1ccc(O)cc1)C(=O)O [probe 1], the “photo-cross-linking to BRCT domains fragment (in words)” value ([1]; probe 5 μM, streptavidin Western blot, representative of 2 experiments) was “robust cross-linking”, the “enrichment ratio of MDC1, probe 1 relative to probe 2” value (MDC1) was 3.9 and the “enrichment ratio of 53BP1, probe 1 relative to probe 2” value (53BP1) was 4.9. The “enrichment ratio of POLG, probe 1 relative to probe 2” value (POLG) was 2.5–3.5, the “enrichment ratio of SIRT1, probe 1 relative to probe 2” value (SIRT1) was 2.5–3.5 and the “enrichment ratio of MCM2, probe 1 relative to probe 2” value (MCM2) was 2.5–3.5.

With NC(=O)CC[C@H](NC(=O)[C@@H](N)COP(=O)(O)O)C(=O)N[C@@H](CCC(=O)O)C(=O)N[C@@H](Cc1ccc(O)cc1)C(N)=O [pSQEY-NH2] (H-[pS]QEY-NH2) the Ki (53BP1-BRCT) was 25 ± 0.58 µM.

Work on NC(=O)CC[C@H](NC(=O)[C@@H](N)COP(=O)(O)O)C(=O)N[C@@H](CCC(=O)O)C(=O)N[C@@H](Cc1ccc(O)cc1)C(=O)O [pSQEY-OH] (H-[pS]QEY-OH) yielded a Ki (53BP1-BRCT) of 7.5 ± 1.1 µM.

In the case of “53BP1-BRCT K1814M (from UniProt Q12888 1702-1972) (domain or fragment)”, the Kd [2] is reported as > 70 µM.

Work on “53BP1-BRCT R1811Q (from UniProt Q12888 1702-1972) (domain or fragment)” yielded a Kd [2] of 35 µM.

“53BP1-BRCT (53BP1 tandem BRCT domains, residues 1702-1972), untagged (from UniProt Q12888 1702-1972) (domain or fragment)” gave a percent of peptide bound at 50 μM 53BP1-BRCT (fluorescein-SQEY-OH) of 10% and a Kd [2] of 2.7 µM.

In the case of “53BP1 tandem Tudor (from UniProt Q12888)”, the Kd [3] is listed as 20 µM.

For CC(=O)N[C@@H](CCCCN)C(=O)N[C@@H](CCCCN)C(=O)N[C@@H](C)C(=O)N[C@H](C(=O)N[C@@H](CCC(N)=O)C(=O)N[C@@H](C)C(=O)N[C@@H](COP(=O)(O)O)C(=O)N[C@@H](CCC(N)=O)C(=O)N[C@@H](CCC(=O)O)C(=O)N[C@@H](Cc1ccc(O)cc1)C(=O)O)[C@@H](C)O [γH2AX peptide, Ac-KKATQApSQEY-OH, reference compound] (Ac-KKATQA[pS]QEY-OH), the IC50 (MDC1-BRCT) was 4.4 ± 1.6 µM and the Kd [1] was < 100 µM.

B1: unlabeled phospho-SQEY-OH tetrapeptide (peptide)
peptide: [pS]QEY-OH
B1 gave a Ki [4] of 7.5 µM.

B2: phospho-SQEY-NH2 (peptide)
peptide: [pS]QEY-NH2
B2 gave a Ki [4] of 25 µM.

B3: phospho-SPTF-OH (peptide)
peptide: [pS]PTF-OH
B3 gave a Ki [4] of 46 µM.
